Measured values: ChEMBL document CHEMBL5108049, “Development and Characterization of Type I, Type II, and Type III LIM-Kinase Chemical Probes” (J Med Chem, 2022)
pIC50: −log10 of the molar value.

Experiments:
LIM domain kinase 1 [1] = target: T1, LIM domain kinase 1 (Homo sapiens, UniProt P53667); assay: Binding affinity to recombinant LIMK1 (330 to 637 residues) (unknown origin) expressed in baculovirus infected insect cells assessed as change in melting temperature at 10 uM by differential scanning fluorimetry
Target sequence in this assay (P53667 whole entry, looked up, the tested form may be a part): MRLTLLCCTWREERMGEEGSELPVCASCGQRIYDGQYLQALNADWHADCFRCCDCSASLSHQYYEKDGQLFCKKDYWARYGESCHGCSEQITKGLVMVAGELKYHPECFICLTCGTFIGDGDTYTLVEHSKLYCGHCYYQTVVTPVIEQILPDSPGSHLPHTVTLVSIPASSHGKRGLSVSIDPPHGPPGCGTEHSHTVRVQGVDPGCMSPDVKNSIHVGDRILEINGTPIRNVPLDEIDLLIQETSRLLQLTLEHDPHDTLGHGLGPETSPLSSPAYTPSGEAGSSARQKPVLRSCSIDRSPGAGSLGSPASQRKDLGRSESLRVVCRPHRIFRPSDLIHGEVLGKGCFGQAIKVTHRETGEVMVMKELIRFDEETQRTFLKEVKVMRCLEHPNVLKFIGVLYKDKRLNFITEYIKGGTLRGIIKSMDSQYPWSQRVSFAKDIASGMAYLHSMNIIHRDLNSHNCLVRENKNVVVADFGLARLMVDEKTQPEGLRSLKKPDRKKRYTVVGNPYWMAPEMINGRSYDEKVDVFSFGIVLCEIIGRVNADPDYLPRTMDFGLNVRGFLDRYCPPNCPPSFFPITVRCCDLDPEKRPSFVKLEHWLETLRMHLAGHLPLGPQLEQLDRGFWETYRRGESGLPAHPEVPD

LIM domain kinase 2 [2] = target: T2, LIM domain kinase 2 (Homo sapiens, UniProt P53671); assay: Binding affinity to recombinant LIMK2 (330 to 632 residues) (unknown origin) expressed in baculovirus infected insect cells assessed as change in melting temperature at 10 uM by differential scanning fluorimetry
Target sequence in this assay (P53671 whole entry, looked up, the tested form may be a part): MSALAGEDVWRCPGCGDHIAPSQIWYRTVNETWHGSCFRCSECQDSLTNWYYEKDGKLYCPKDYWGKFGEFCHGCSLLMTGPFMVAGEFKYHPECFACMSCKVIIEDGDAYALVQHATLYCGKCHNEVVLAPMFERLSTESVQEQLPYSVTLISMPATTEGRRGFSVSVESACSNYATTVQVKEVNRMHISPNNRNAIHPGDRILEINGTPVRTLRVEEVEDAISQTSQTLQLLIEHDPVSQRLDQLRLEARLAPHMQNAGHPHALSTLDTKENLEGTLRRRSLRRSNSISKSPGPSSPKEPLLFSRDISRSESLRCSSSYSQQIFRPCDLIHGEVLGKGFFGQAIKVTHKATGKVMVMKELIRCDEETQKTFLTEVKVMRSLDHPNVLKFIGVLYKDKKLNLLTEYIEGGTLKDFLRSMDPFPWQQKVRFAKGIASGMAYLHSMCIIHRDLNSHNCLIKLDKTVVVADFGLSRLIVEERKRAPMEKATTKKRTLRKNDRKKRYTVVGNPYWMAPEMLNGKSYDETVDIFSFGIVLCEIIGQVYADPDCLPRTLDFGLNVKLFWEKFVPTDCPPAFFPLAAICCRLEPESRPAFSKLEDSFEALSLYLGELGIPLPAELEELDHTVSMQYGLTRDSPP

LIM domain kinase 1 [3] = target: T1, LIM domain kinase 1; assay: Inhibition of recombinant full length LIMK1 (330 to 637 residues) (unknown origin) expressed in HEK293T cells incubated for 2 hrs in presence of tracer K10 by NanoBRET assay; type: cell-based
Target sequence in this assay (P53667 whole entry, the tested form may be a part): as the sequence (P53667 whole entry, looked up, the tested form may be a part) above

LIM domain kinase 2 [4] = target: T2, LIM domain kinase 2; assay: Inhibition of recombinant full length LIMK2 (330 to 632 residues) (unknown origin) expressed in HEK293T cells incubated for 2 hrs in presence of tracer K10 by NanoBRET assay; type: cell-based
Target sequence in this assay (P53671 whole entry, the tested form may be a part): as the sequence (P53671 whole entry, looked up, the tested form may be a part) above

N1E-115 = assay: Inhibition of neurite outgrowth in BMP7 stimulated mouse N1E-115 cells transfected with siFMR1 preincubated for 12 hrs followed by BMP7 stimulation for 24 hrs; type: functional, cell-based; settings: dose 0.05-5 µM, time 36.0 hrs, DDE = dose-dependent effect
In short: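 At 60 h, the medium was switched to 0.2% FBS containing inhibitor (0.05, 0.5 or 5 μM; DMSO stock) or DMSO for 12 h, then 10 ng/mL BMP7 was added for 24 h. The percentage of cells with neurites longer than one cell body was counted by microscopy, ≥100 cells per condition; mean + SD, N = 4.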

ΔTm (LIM domain kinase 1 [1]) | ΔTm (LIM domain kinase 2 [2]) | pIC50 (LIM domain kinase 1 [3]) | pIC50 (LIM domain kinase 2 [4]) | SMILES | inhibition (N1E-115)
0.9 °C | 0.1 °C | – | – | CN(Cc1ccccc1)C(=O)c1ccc(S(=O)(=O)NCCc2ccccc2)cc1 | –
6.8 °C | 12.3 °C | 6.33 | 6.92 | O=C(c1ccc(S(=O)(=O)Nc2ccccc2)cc1)N(CCc1cn(Cc2ccccc2)nn1)Cc1ccccc1 | –
– | – | – | – | CC(C)C(=O)Nc1ncc(-c2cc(C(F)F)nn2-c2c(Cl)cccc2Cl)s1 | Dde
– | – | – | – | CCCCN(Cc1ccccc1)C(=O)c1ccc(S(=O)(=O)Nc2ccccc2)cc1 | Dde
8.6 °C | – | 6.60 | 7.04 | O=C(c1ccc(S(=O)(=O)Nc2ccccc2)cc1)N(CCc1ccccc1)Cc1ccccc1 | –
4.5 °C | – | – | – | CN(Cc1ccccc1)C(=O)c1ccc(S(=O)(=O)Nc2ccccc2)cc1 | –
0.9 °C | – | – | – | CN(Cc1ccccc1)C(=O)c1ccc(S(=O)(=O)Nc2cccc(Cl)c2)cc1 | –
1.3 °C | 3.2 °C | – | – | CN(CCc1ccccc1)C(=O)c1ccc(S(=O)(=O)Nc2ccccc2)cc1 | –
– | – | – | – | CC(C)C(=O)Nc1ncc(C(=O)NCCN(Cc2ccccc2)C(=O)c2ccc(S(=O)(=O)Nc3ccccc3)cc2)s1 | Dde
